Entries after “also recorded” stand apart in the source; their conditions may differ. *1 amine or outer side, *2 acyl side, *3 side chain or, on linkers, in order; H or OH if unused. Where a SMILES comes first, the peptide text is derived from it. Bridges are numbered along the chain shown (N, C = ends). [ ]: non-standard residue; d: D form. The star is where a group is joined. hTyr(3S-OH,4S-OH,3'-OSO3H) = N[C@H](C(=O)O)[C@H](O)[C@@H](O)c1ccc(O)c(OS(=O)(=O)O)c1; Orn(4R-OH,5R-OH) = O=C([C@H](C[C@@H](O)[C@@H](O)N[*:3])N[*:1])[*:2]; Pro(3S-OH,4S-Me) = C[C@H]1CN[C@H](C(=O)O)[C@H]1O; X1 = CCCCCOc1ccc(-c2cc(-c3ccc(C(=O)*)cc3)no2)cc1; Gln(3R-OH) = NC(=O)C[C@@H](O)[C@H](N)C(=O)O; Hyp = O=C(O)[C@@H]1C[C@@H](O)CN1
Key:
[1] = Plasma pharmacokinetics of repeat-dose intravenous micafungin in young infants; format: in vivo, human; settings: for AUC(0-t): log-linear method; for Vd: Vdss/wt
Method in brief: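 Infants aged >48 h to day of life 120 with suspected candidaemia or invasive candidiasis got test compound by 1-h IV infusion every 24 h. Blood samples (50–100 μl; ≤500 μl total, away from infusion site) were taken around the day-4 dose: pre-dose, end of infusion, and 2–4, 8–12 and 20–24 h. Plasma was measured by LC-MS/MS (LLOQ 0.05 μg/ml). Analysis was non-compartmental: CLss = dose/AUC0–24, AUC by log-linear method, observed Tmax.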

[2] = Safety and tolerability of repeat-dose micafungin in young infants; format: in vivo, human
Method in brief: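 Multicentre open-label study: 7 mg/kg/day (≥1,000 g) or 10 mg/kg/day (<1,000 g) by 1-h IV infusion every 24 h for 4–5 days. Safety set: infants given ≥1 dose. Physical exams, haematology, serum chemistry and vital signs were taken at screening (≤72 h pre-dose) and until 72 h after the last dose. Investigators graded AEs for severity and drug relationship; treatment-emergent AEs counted through 72 h post-dose.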

[3] = adults, cited from earlier work
[4] = infants weighing > 1,000 g, single dose 0.75, 1.5 or 3.0 mg/kg; cited from earlier work
[5] = febrile neutropenic pediatric patients, Phase I; cited from earlier work
[6] = overall (7 and 10 mg/kg/day groups), day 4, n=12

**Q.** With `CCCCCOc1ccc(-c2cc(-c3ccc(C(=O)N[C@H]4C[C@@H](O)[C@@H](O)NC(=O)[C@@H]5[C@@H](O)[C@@H](C)CN5C(=O)[C@H]([C@H](O)CC(N)=O)NC(=O)[C@H]([C@H](O)[C@@H](O)c5ccc(O)c(OS(=O)(=O)O)c5)NC(=O)[C@@H]5C[C@@H](O)CN5C(=O)[C@H]([C@@H](C)O)NC4=O)cc3)no2)cc1` [micafungin] (X1-[Orn(4R-OH,5R-OH)]T[Hyp][hTyr(3S-OH,4S-OH,3'-OSO3H)][Gln(3R-OH)][Pro(3S-OH,4S-Me)]; lactam 1-C) as the compound, how does the “Median total body clearance adjusted for weight, lower in infants ≥ 1,000 g than in infants < 1,000 g” value ([1]; 7 mg/kg/day (≥ 1,000 g) vs 10 mg/kg/day (< 1,000 g)) read?
**A.** 21%

**Q.** What about the “AUC0–24 of a single infant (highest observed)” value ([1]; 7 mg/kg/day group, subject 4, weight 4.5 kg, single infant) of the same compound?
**A.** 643.2 µg·h/mL

**Q.** And the “CLss/wt, median (range)” value ([1]; 7 mg/kg/day, IV, day 4, infants ≥ 1,000 g, n=6)?
**A.** 0.4 (0.2–0.6) ml/min/kg

**Q.** What about the “Tmax, median (range)” value ([1]; 10 mg/kg/day, 1-h IV infusion, day 4, infants < 1,000 g, n=6) of the same compound?
**A.** 1.1 (1.0–1.1) h

**Q.** What about the “CLss/wt, median (range)” value ([1]; 10 mg/kg/day, IV, day 4, infants < 1,000 g, n=6) of the same compound?
**A.** 0.6 (0.4–0.8) ml/min/kg

**Q.** And the “CLss, median (range)” value ([1]; 10 mg/kg/day, IV, day 4, infants < 1,000 g, n=6, dose/AUC0–24)?
**A.** 0.4 (0.2–0.5) ml/min

**Q.** What about the AUC(0-t) ([1]; human, plasma, iv, 7 mg/kg/day, AUC0–24, mean (SD), 7 mg/kg/day, 1-h IV infusion, day 4, infants ≥ 1,000 g, n=6, plasma, SD) of the same compound?
**A.** 308 µg·h/mL

**Q.** What about the AUC(0-t) ([1]; human, plasma, iv, 7 mg/kg/day, AUC0–24, median (range), 7 mg/kg/day, 1-h IV infusion, day 4, infants ≥ 1,000 g, n=6, plasma) of the same compound?
**A.** 258 µg·h/mL

**Q.** What about the clearance ([1]; human, plasma, iv, 7 mg/kg/day, CLss, mean (SD), 7 mg/kg/day, IV, day 4, infants ≥ 1,000 g, n=6, dose/AUC0–24, SD) of the same compound?
**A.** 0.9 mL/min

**Q.** And the clearance ([1]; human, plasma, iv, 7 mg/kg/day, CLss, median (range), 7 mg/kg/day, IV, day 4, infants ≥ 1,000 g, n=6, dose/AUC0–24)?
**A.** 0.7 mL/min

**Q.** What about the clearance ([1]; human, plasma, iv, 7 mg/kg/day, CLss/wt, mean (SD), 7 mg/kg/day, IV, day 4, infants ≥ 1,000 g, n=6, SD) of the same compound?
**A.** 0.4 mL/min/kg

**Q.** And the clearance ([1]; human, plasma, iv, 7 mg/kg/day, CLss/wt, median (range), 7 mg/kg/day, IV, day 4, infants ≥ 1,000 g, n=6)?
**A.** 0.45 mL/min/kg

**Q.** What about the Vd ([1]; human, plasma, iv, 7 mg/kg/day, mean (SD), 7 mg/kg/day, IV, day 4, infants ≥ 1,000 g, n=6, SD) of the same compound?
**A.** 0.391 L/kg

**Q.** And the Vd ([1]; human, plasma, iv, 7 mg/kg/day, median (range), 7 mg/kg/day, IV, day 4, infants ≥ 1,000 g, n=6)?
**A.** 0.341 L/kg

**Q.** And the AUC(0-t) ([1]; human, plasma, iv, 10 mg/kg/day, AUC0–24, median (range), 10 mg/kg/day, 1-h IV infusion, day 4, infants < 1,000 g, n=6, plasma)?
**A.** 291 µg·h/mL

**Q.** And the clearance ([1]; human, plasma, iv, 10 mg/kg/day, CLss, mean (SD), 10 mg/kg/day, IV, day 4, infants < 1,000 g, n=6, dose/AUC0–24, SD)?
**A.** 0.4 mL/min

**Q.** And the clearance ([1]; human, plasma, iv, 10 mg/kg/day, CLss/wt, mean (SD), 10 mg/kg/day, IV, day 4, infants < 1,000 g, n=6, SD)?
**A.** 0.6 mL/min/kg

**Q.** What about the clearance ([1]; human, plasma, iv, 10 mg/kg/day, CLss/wt, median (range), 10 mg/kg/day, IV, day 4, infants < 1,000 g, n=6) of the same compound?
**A.** 0.57 mL/min/kg

**Q.** And the Vd ([1]; human, plasma, iv, 10 mg/kg/day, mean (SD), 10 mg/kg/day, IV, day 4, infants < 1,000 g, n=6, SD)?
**A.** 0.51 L/kg

**Q.** What about the Vd ([1]; human, plasma, iv, 10 mg/kg/day, median (range), 10 mg/kg/day, IV, day 4, infants < 1,000 g, n=6) of the same compound?
**A.** 0.543 L/kg

**Q.** What about the AUC(0-t) ([1]; human, plasma, iv, AUC0–24, mean (SD), overall (7 and 10 mg/kg/day groups), day 4, n=12, plasma, SD) of the same compound?
**A.** 308 µg·h/mL

**Q.** What about the AUC(0-t) ([1]; human, plasma, iv, AUC0–24, median (range), overall (7 and 10 mg/kg/day groups), day 4, n=12, plasma) of the same compound?
**A.** 275 µg·h/mL

**Q.** What about the clearance ([1]; human, plasma, iv, CLss/wt, mean (SD), overall (7 and 10 mg/kg/day groups), day 4, n=12, SD) of the same compound?
**A.** 0.5 mL/min/kg

**Q.** What about the Tmax ([1]; human, plasma, iv, Tmax, mean (SD), overall (7 and 10 mg/kg/day groups), day 4, n=12, SD) of the same compound?
**A.** 1.2 h

**Q.** And the Vd ([1]; human, plasma, iv, mean (SD), overall (7 and 10 mg/kg/day groups), day 4, n=12, SD)?
**A.** 0.45 L/kg

**Q.** And the Vd ([1]; human, plasma, iv, median (range), overall (7 and 10 mg/kg/day groups), day 4, n=12)?
**A.** 0.503 L/kg

**Q.** And the “CLss/wt, median (range)” value [1, 6]?
**A.** 0.5 (0.2–0.8) ml/min/kg

**Q.** And the “Tmax, median (range)” value [1, 6]?
**A.** 1.1 (1.0–2.1) h

**Q.** And the “Allergic or histamine-like reactions, infusion-related toxicity, nephrotoxicity or hepatotoxicity” value ([2]; 7 and 10 mg/kg/day)?
**A.** no instances

**Q.** And the “Changes in AST and ALT from baseline to post-treatment” value ([2]; 7 and 10 mg/kg/day)?
**A.** minimal

**Q.** What about the “Renal toxicity / changes in hematology parameters” value ([2]; 7 and 10 mg/kg/day) of the same compound?
**A.** no evidence of renal toxicity or significant changes in hematology parameters

**Q.** What about the “Infants with AEs irrespective of causality” value ([2]; 7 and 10 mg/kg/day IV, ≥ 4 days, 12/13 infants) of the same compound?
**A.** 92.3%

**Q.** And the “Deaths / discontinuations because of an AE” value ([2]; 7 and 10 mg/kg/day, 13 infants)?
**A.** No deaths occurred in this study and no patients withdrew prematurely from the study because of an AE; also recorded: No deaths or discontinuations from treatment occurred

**Q.** And the Tolerability ([2]; doses of up to 10 mg/kg/day IV, ≥ 4 days, young infants)?
**A.** well tolerated

**Q.** What about the “Infants with serious AEs” value ([2]; four infants of 13, two in each treatment group) of the same compound?
**A.** 30.8%

**Q.** What about the “Average AUC” value ([3]; 150-mg dose) of the same compound?
**A.** 166.7 µg·h/mL

**Q.** What about the “AUC values well tolerated” value [3] of the same compound?
**A.** < 600 µg·h/mL

**Q.** And the Micafungin clearance rate [4]?
**A.** 39 mL/h/kg

**Q.** What about the “Micafungin clearance in children 2–8 years relative to children ≥ 9 years of age” value [5] of the same compound?
**A.** 1.5–2.0 times higher

From paper PMC2824925 (Clinical pharmacology and therapeutics, 2009)
